Calls of active or inactive are those of the source. No cut-off for these calls is given here.
Experiments:
P388 [1] = test: Inhibitory activity in vivo against P388 leukemia cells in mice at a dose of 50 mg/kg upon intraperitoneal administration; assay type: functional, Mus musculus
Procedure, shortened: (§1)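 Tumor source was ascites fluid implanted into BDF₁ mice. Tumor inoculation and drug dosing were both intraperitoneal, given once daily for 5 days (q1d × 5). Screening and data interpretation followed the general NCI protocol.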

L1210 [2] = test: Cytotoxic activity against L1210 leukemia in vitro.; assay type: functional, Mus musculus
P388 [3] = test: Inhibitory activity in vivo against P388 leukemia cells in mice at a dose of 12.5 mg/kg upon intraperitoneal administration; assay type: functional, Mus musculus; procedure, shortened: as §1
P388 [4] = test: Inhibitory activity in vivo against P388 leukemia cells in mice at a dose of 25 mg/kg upon intraperitoneal administration; assay type: functional, Mus musculus; procedure, shortened: as §1
Mus musculus [5] = test: Compound was evaluated for inhibitory activity against B-16 melanoma in mice at a dose of 3.13 mg/kg upon intraperitoneal administration; assay type: functional
Mus musculus [6] = test: Compound was evaluated for inhibitory activity in vivo against P388 leukemia cells in mice at a dose of 6.25 mg/kg upon intraperitoneal administration; assay type: functional; procedure, shortened: as §1
Mus musculus [7] = test: Compound was evaluated for inhibitory activity against B-16 melanoma in mice at a dose of 6.25 mg/kg upon intraperitoneal administration; assay type: functional
Mus musculus [8] = test: Compound was evaluated for inhibitory activity against B-16 melanoma in mice at a dose of 25 mg/kg upon intraperitoneal administration; assay type: functional
Homo sapiens [9] = species: Homo sapiens; test: Compound was tested for cytotoxic activity against human colon adenocarcinoma in vitro; assay type: functional
Mus musculus [10] = test: Compound was evaluated for inhibitory activity against B-16 melanoma in mice at a dose of 1.56 mg/kg upon intraperitoneal administration; assay type: functional
Mus musculus [11] = test: Compound was evaluated for inhibitory activity against B-16 melanoma in mice at a dose of 12.5 mg/kg upon intraperitoneal administration; assay type: functional
[12] = Cytotoxic activity against human colon adenocarcinoma in vitro; assay type: functional
Mus musculus [13] = test: Compound was evaluated for inhibitory activity in vivo against P388 leukemia cells in mice at a dose of 15 mg/kg upon intraperitoneal administration; assay type: functional; procedure, shortened: as §1
[14] = test system: L1210 leukemia (Mus musculus); test: Compound was evaluated for inhibitory activity against L1210 leukemia in mice at a dose of 50 mg/kg upon intraperitoneal administration
Mus musculus [15] = test: Compound was evaluated for inhibitory activity in vivo against P388 leukemia cells in mice at a dose of 60 mg/kg upon intraperitoneal administration; assay type: functional; procedure, shortened: as §1
Mus musculus [16] = test: Compound was evaluated for inhibitory activity in vivo against P388 leukemia cells in mice at a dose of 30 mg/kg upon intraperitoneal administration; assay type: functional; procedure, shortened: as §1
L1210 [17] = test: Compound was tested for cytotoxic activity against L1210 leukemia in vitro; IA means inactive; assay type: functional, cell-based; details: Mus musculus
P388 [18] = test: Inhibitory activity in vivo against P388 leukemia cells in mice at a dose of 100 mg/kg upon intraperitoneal administration; assay type: functional, Mus musculus; procedure, shortened: as §1
Mus musculus [19] = test: Compound was evaluated for inhibitory activity in vivo against P388 leukemia cells in mice at a dose of 3.13 mg/kg upon intraperitoneal administration; assay type: functional; procedure, shortened: as §1
Mus musculus [20] = test: Compound was evaluated for inhibitory activity in vivo against P388 leukemia cells in mice at a dose of 1.56 mg/kg upon intraperitoneal administration; assay type: functional; procedure, shortened: as §1
Mus musculus [21] = test: Compound was evaluated for inhibitory activity in vivo against P388 leukemia cells in mice at a dose of 3.12 mg/kg upon intraperitoneal administration; assay type: functional; procedure, shortened: as §1
Mus musculus [22] = test: Compound was evaluated for inhibitory activity in vivo against P388 leukemia cells in mice at a dose of 120 mg/kg upon intraperitoneal administration; assay type: functional; procedure, shortened: as §1
Mus musculus [23] = test: Compound was evaluated for inhibitory activity in vivo against P388 leukemia cells in mice at a dose of 240 mg/kg upon intraperitoneal administration; assay type: functional; procedure, shortened: as §1
Mus musculus [24] = test: Compound was evaluated for inhibitory activity in vivo against P388 leukemia cells in mice at a dose of 2 mg/kg upon intraperitoneal administration; assay type: functional; procedure, shortened: as §1
Mus musculus [25] = test: Compound was evaluated for inhibitory activity in vivo against P388 leukemia cells in mice at a dose of 16 mg/kg upon intraperitoneal administration; assay type: functional; procedure, shortened: as §1
Mus musculus [26] = test: Compound was evaluated for inhibitory activity in vivo against P388 leukemia cells in mice at a dose of 8 mg/kg upon intraperitoneal administration; assay type: functional; procedure, shortened: as §1
Mus musculus [27] = test: Compound was evaluated for inhibitory activity in vivo against P388 leukemia cells in mice at a dose of 4 mg/kg upon intraperitoneal administration; assay type: functional; procedure, shortened: as §1
Mus musculus [28] = test: Compound was evaluated for inhibitory activity in vivo against P388 leukemia cells in mice at a dose of 200 mg/kg upon intraperitoneal administration; assay type: functional; procedure, shortened: as §1
Homo sapiens [29] = species: Homo sapiens; test: Compound was tested for cytotoxic activity against human colon adenocarcinoma in vitro; IA means inactive; assay type: functional

Compound: Cl.O=C1c2cccc3cc([N+](=O)[O-])cc(c23)C(=O)N1CCN1CCNCC1
- T/C (P388 [1]): 136
- Cytotoxic concentration (L1210 [2]): 1380 nM
- T/C (P388 [3]): 116
- T/C (P388 [4]): 129

Compound: O=C1c2cccc3cc([N+](=O)[O-])cc(c23)C(=O)N1CCNCCO
- T/C (Mus musculus [5]): 142
- T/C (P388 [3]): 151
- T/C (Mus musculus [6]): 137
- T/C (Mus musculus [7]): 174
- T/C (Mus musculus [8]): 216
- Cytotoxic concentration (Homo sapiens [9]): 388 nM
- T/C (P388 [4]): 163
- T/C (Mus musculus [10]): 112
- T/C (Mus musculus [11]): 219

Compound: Cl.O=C1c2cc([N+](=O)[O-])cc3cc([N+](=O)[O-])cc(c23)C(=O)N1CCN1CCCCC1
- T/C (P388 [1]): 247
- Cytotoxic concentration (L1210 [2]): 287 nM
- T/C (P388 [3]): 138
- T/C (Mus musculus [7]): 114
- T/C (Mus musculus [8]): 156
- Cytotoxic concentration [12]: 539 nM
- T/C (P388 [4]): 181
- T/C (Mus musculus [11]): 133

Compound: Cl.Nc1cc2c3c(cc(N)cc3c1)C(=O)N(CCN1CCCCC1)C2=O
- T/C (Mus musculus [13]): 136
- Cytotoxic concentration (L1210 [2]): 1390 nM
- T/C (P388 [3]): 119
- T/C [14]: 145
- Cytotoxic concentration [12]: 1270 nM
- T/C (Mus musculus [15]): 191
- T/C (Mus musculus [16]): 142

Compound: Cl.O=C1c2cccc3cc([N+](=O)[O-])cc(c23)C(=O)N1CCN1CCOCC1
- T/C (P388 [1]): 105
- Cytotoxic concentration (L1210 [17]): inactive
- T/C (P388 [18]): 183

Compound: CN(C)CCN1C(=O)c2cccc3c(Cl)ccc(c23)C1=O
- T/C (P388 [1]): 121
- Cytotoxic concentration (L1210 [2]): 1010 nM
- T/C (P388 [18]): 120
- T/C (P388 [4]): 105

Compound: Cl.O=C1c2cccc3cc([N+](=O)[O-])cc(c23)C(=O)N1CCN1CCCC1
- Cytotoxic concentration (L1210 [2]): 159 nM
- T/C (P388 [3]): 163
- T/C (Mus musculus [6]): 149
- T/C (Mus musculus [19]): 135

Compound: CN(C)CCN1C(=O)c2cccc3cc([N+](=O)[O-])cc(c23)C1=O.Cl
- Cytotoxic concentration (L1210 [2]): 151 nM
- T/C (Mus musculus [6]): 164
- T/C (Mus musculus [20]): 121
- T/C (Mus musculus [21]): 138
- Cytotoxic concentration (Homo sapiens [9]): 106 nM

Compound: O=C1c2cc([N+](=O)[O-])cc3cc([N+](=O)[O-])cc(c23)C(=O)N1CCNCCO.O=S(=O)(O)O
- Cytotoxic concentration (L1210 [2]): 431 nM
- Cytotoxic concentration [12]: 1250 nM
- T/C (Mus musculus [22]): 123
- T/C (Mus musculus [15]): 123
- T/C (Mus musculus [16]): 118
- T/C (Mus musculus [23]): 132

Compound: Cl.O=C1c2cc([N+](=O)[O-])cc3cc([N+](=O)[O-])cc(c23)C(=O)N1CCN1CCOCC1
- T/C (P388 [1]): 147
- Cytotoxic concentration (L1210 [2]): 1130 nM
- T/C (P388 [3]): 112
- Cytotoxic concentration [12]: 722 nM
- T/C (P388 [4]): 131

Compound: CN(C)CCN1C(=O)c2cccc3cc(N)cc(c23)C1=O [AMONAFIDE]
- T/C (Mus musculus [24]): 135
- T/C (Mus musculus [25]): 177
- T/C (Mus musculus [26]): 144
- T/C (Mus musculus [27]): 142

Compound: CN(C)CCN1C(=O)c2cccc3cc(O)cc(c23)C1=O
- T/C (Mus musculus [28]): 142
- Cytotoxic concentration (L1210 [2]): 1640 nM
- Cytotoxic concentration (Homo sapiens [29]): inactive
- T/C (P388 [18]): 115

Compound: Cl.O=C1c2cccc3cccc(c23)C(=O)N1CCNCCO
- T/C (P388 [1]): 120
- Cytotoxic concentration (L1210 [2]): 2050 nM
- T/C (P388 [4]): 102

Compound: Cl.O=C1c2cccc3cc([N+](=O)[O-])cc(c23)C(=O)N1CCN1CCCCC1
- T/C (P388 [1]): 176
- Cytotoxic concentration (L1210 [2]): 590 nM
- T/C (P388 [3]): 119
- T/C (P388 [4]): 137

Compound: CNCCN1C(=O)c2cccc3cc([N+](=O)[O-])cc(c23)C1=O.Cl
- Cytotoxic concentration (L1210 [2]): 266 nM
- T/C (P388 [3]): 177
- T/C (Mus musculus [6]): 139
- T/C (Mus musculus [21]): 129

Compound: COc1ccc2c3c(cccc13)C(=O)N(CCN(C)C)C2=O
- T/C (Mus musculus [28]): 133
- T/C (P388 [1]): 109
- Cytotoxic concentration (L1210 [17]): inactive
- T/C (P388 [18]): 117

Source: ChEMBL document CHEMBL1123030, “N-(Aminoalkyl)imide antineoplastic agents. Synthesis and biological activity” (J Med Chem, 1985)
